Test results as given in ChEMBL document CHEMBL1153046, “Synthesis and antitumor activity of substituted triazolo[4,3-a]pyrimidin-6-sulfonamide with an incorporated thiazolidinone moiety” (2009).

Experiments:
Type in all cases: functional
HCT-116 = test: Growth inhibition of human HCT116 cells after 48 hrs by sulforhodamine B assay; conditions: HCT-116, 48 h
Method in brief: (§1)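 NCI 60-cell-line panel. Cells are grown in RPMI1640 with 5% fetal calf serum and 2 mM L-glutamine, seeded at a density set by growth characteristics, and preincubated 24 h. Compound is tested at a minimum of five concentrations at 10-fold dilution, with 48 h continuous exposure. Viability is read by sulforhodamine B protein assay. GI50, TGI and LC50 come from dose-response curves.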

A549 = test: Growth inhibition of human A549 cells after 48 hrs by sulforhodamine B assay; conditions: A549, 48 h; method in brief: as §1
SK-MEL-5 = test: Growth inhibition of human SK-MEL-5 cells after 48 hrs by sulforhodamine B assay; conditions: SK-MEL-5, 48 h; for CC50: read-out: LC50 (the source's name); method in brief: as §1
HCC 2998 = test: Growth inhibition of human HCC2998 cells after 48 hrs by sulforhodamine B assay; conditions: HCC 2998, 48 h; method in brief: as §1
UACC-62 = test: Growth inhibition of human UACC62 cells after 48 hrs by sulforhodamine B assay; conditions: UACC-62, 48 h; for CC50: read-out: LC50 (the source's name)
Method in brief: (§2)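 NCI 60-cell-line panel (nine cancer types), with cells grown in RPMI1640 plus 5% fetal calf serum and 2 mM L-glutamine. Cells are seeded at a density that depends on the line and preincubated 24 h. Compounds are then applied at a minimum of five 10-fold dilutions over a 5-log range with 48 h continuous exposure. Viability is read by SRB protein assay, and GI50 is derived from dose-response curves in units of 10^-5 M.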

BT-549 = test: Growth inhibition of human BT549 cells after 48 hrs by sulforhodamine B assay; conditions: BT-549, 48 h; method in brief: as §1
SK-MEL-2 = test: Growth inhibition of human SK-MEL-2 cells after 48 hrs by sulforhodamine B assay; conditions: SK-MEL-2, 48 h; method in brief: as §1
NCI-H460 = test: Antiproliferative activity against human NCI-H460 cells assessed as cell growth at 100 uM after 48 hrs by alamar blue assay; conditions: NCI-H460, 48 h, read-out: Activity
Method in brief: (§3)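 NCI three-cell-line primary screen. Cells are seeded and preincubated in microtiter plates. Compound is added at a single 10^-4 M concentration and cultures are incubated 48 h. The end-point is read with alamar blue. Results are given as percent growth relative to untreated control cells.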

MCF7 [1] = test: Growth inhibition of human MCF7 cells after 48 hrs by sulforhodamine B assay; conditions: MCF7, 48 h; method in brief: as §1
PC-3 = test: Growth inhibition of human PC3 cells after 48 hrs by sulforhodamine B assay; conditions: PC-3, 48 h; method in brief: as §1
MCF7 [2] = test: Antiproliferative activity against human MCF7 cells assessed as cell growth at 100 uM after 48 hrs by alamar blue assay; conditions: MCF7, 48 h, read-out: Activity; method in brief: as §3
HT-29 = test: Growth inhibition of human HT-29 cells after 48 hrs by sulforhodamine B assay; conditions: HT-29, 48 h; method in brief: as §1
NCI-H23 = test: Growth inhibition of human NCI-H23 cells after 48 hrs by sulforhodamine B assay; conditions: NCI-H23, 48 h; method in brief: as §1
HOP-62 = test: Growth inhibition of human HOP62 cells after 48 hrs by sulforhodamine B assay; conditions: HOP-62, 48 h; method in brief: as §1
NCI/ADR-RES = test: Growth inhibition of human NCI/ADR-RES cells after 48 hrs by sulforhodamine B assay; method in brief: as §1
KM12 = test: Growth inhibition of human KM12 cells after 48 hrs by sulforhodamine B assay; conditions: KM12, 48 h; method in brief: as §1
LOX IMVI = test: Growth inhibition of human LOXIMVI cells after 48 hrs by sulforhodamine B assay; method in brief: as §1
MDA-MB-231 = test: Growth inhibition of human MDA-MB-231 cells after 48 hrs by sulforhodamine B assay; conditions: MDA-MB-231, 48 h; method in brief: as §1
SNB-19 = test: Growth inhibition of human SNB19 cells after 48 hrs by sulforhodamine B assay; conditions: SNB-19, 48 h; method in brief: as §2
OVCAR-8 = test: Growth inhibition of human OVCAR8 cells after 48 hrs by sulforhodamine B assay; conditions: OVCAR-8, 48 h; method in brief: as §1
K562 = test: Growth inhibition of human K562 cells after 48 hrs by sulforhodamine B assay; conditions: K562, 48 h; method in brief: as §1
SR = test: Growth inhibition of human SR cells after 48 hrs by sulforhodamine B assay; method in brief: as §2
EKVX = test: Growth inhibition of human EKVX cells after 48 hrs by sulforhodamine B assay; method in brief: as §1
DU-145 = test: Growth inhibition of human DU145 cells after 48 hrs by sulforhodamine B assay; conditions: DU-145, 48 h; method in brief: as §1
[3] = Growth inhibition of human Hs 578T cells after 48 hrs by sulforhodamine B assay; method in brief: as §1
A498 = test: Growth inhibition of human A498 cells after 48 hrs by sulforhodamine B assay; conditions: A498, 48 h; method in brief: as §1
M14 = test: Growth inhibition of human M14 cells after 48 hrs by sulforhodamine B assay; conditions: M14, 48 h; method in brief: as §1
UO-31 = test: Growth inhibition of human UO31 cells after 48 hrs by sulforhodamine B assay; conditions: UO-31, 48 h; method in brief: as §2
U-251 = test: Growth inhibition of human U251 cells after 48 hrs by sulforhodamine B assay; conditions: U-251, 48 h; method in brief: as §2
TK-10 = test: Growth inhibition of human TK10 cells after 48 hrs by sulforhodamine B assay; conditions: TK-10, 48 h; method in brief: as §2
SF-268 = test: Growth inhibition of human SF268 cells after 48 hrs by sulforhodamine B assay; conditions: SF-268, 48 h; for CC50: read-out: LC50 (the source's name); method in brief: as §1

## COc1ccc(/C=N/c2nc3[nH]nc(C)n3c(=O)c2S(=O)(=O)NN2C(=O)C(CN3CCOCC3)SC2c2ccc(OC)cc2)cc1 (configuration not stated)
HCT-116
  GI50: 29.7 µM
  LC50 (concentration killing 50% of cells): > 100 µM
  TGI: 97.3 µM
A549
  GI50: 29.6 µM
  TGI: > 100 µM
SK-MEL-5
  GI50: 19 µM
  TGI: > 100 µM
  CC50: > 100 µM
HCC 2998
  GI50: 22 µM
  LC50: > 100 µM
  TGI: > 100 µM
UACC-62
  GI50: 25.4 µM
  TGI: > 100 µM
  CC50: > 100 µM
BT-549
  GI50: > 100 µM
  TGI: > 100 µM
SK-MEL-2
  GI50: 99.3 µM
  LC50 (concentration killing 50% of cells): > 100 µM
  TGI: > 100 µM
NCI-H460
  growth at 100 µM: 16%
MCF7 [1]
  GI50: 77.3 µM
  TGI: > 100 µM
PC-3
  GI50: 24.6 µM
  LC50 (concentration killing 50% of cells): > 100 µM
  TGI: > 100 µM
MCF7 [2]
  growth at 100 µM: 64%
HT-29
  GI50: 26.7 µM
NCI-H23
  GI50: 87.8 µM
  TGI: > 100 µM
HOP-62
  GI50: 86.6 µM
  LC50: > 100 µM
  TGI: > 100 µM
NCI/ADR-RES
  GI50: 43.1 µM
  TGI: > 100 µM
KM12
  GI50: 36.1 µM
LOX IMVI
  GI50: 21.6 µM
  TGI: 62.4 µM
MDA-MB-231
  GI50: 25.3 µM
  LC50 (50% lethal concentration): > 100 µM
  TGI: > 100 µM
SNB-19
  GI50: > 100 µM
  TGI: > 100 µM
OVCAR-8
  GI50: 31.4 µM
  TGI: > 100 µM
K562
  GI50: 13 µM
  LC50: 80.5 µM
  TGI: 32.3 µM
SR
  GI50: 11.7 µM
  LC50 (concentration killing 50% of cells): 71.5 µM
  TGI: 28.9 µM
EKVX
  GI50: 93.9 µM
  TGI: > 100 µM
DU-145
  GI50: 28.8 µM
  LC50 (concentration giving 50% net cell kill): > 100 µM
  TGI: > 100 µM
[3]
  GI50: 41.1 µM
  LC50 (concentration killing 50% of cells): > 100 µM
  TGI: > 100 µM
A498
  GI50: 25.5 µM
  LC50 (concentration giving 50% net cell kill): > 100 µM
  TGI: 69.2 µM
M14
  GI50: 67.4 µM
  LC50 (concentration killing 50% of cells): > 100 µM
  TGI: > 100 µM
UO-31
  GI50: 39.6 µM
  LC50: > 100 µM
  TGI: > 100 µM
U-251
  GI50: 40.4 µM
  LC50: > 100 µM
  TGI: > 100 µM
TK-10
  GI50: 40.1 µM
  LC50: > 100 µM
  TGI: > 100 µM
SF-268
  GI50: > 100 µM
  TGI: > 100 µM
  CC50: > 100 µM

## COc1ccc(/C=N/c2nc3[nH]nc(C)n3c(=O)c2S(=O)(=O)NN2C(=O)C(CN3CCN(C)CC3)SC2c2ccc(OC)cc2)cc1 (configuration not stated)
HCT-116
  GI50: 5.89 µM
  LC50 (concentration killing 50% of cells): 71.5 µM
  TGI: 47.2 µM
A549
  GI50: 13.4 µM
  TGI: 50.8 µM
SK-MEL-5
  GI50: 19.3 µM
  TGI: 39 µM
  CC50: 78.5 µM
HCC 2998
  GI50: 8.59 µM
  LC50: 71.9 µM
  TGI: 22.5 µM
UACC-62
  GI50: 18.9 µM
  TGI: 38.4 µM
  CC50: 77.8 µM
BT-549
  GI50: 19.1 µM
  TGI: 46.3 µM
SK-MEL-2
  GI50: 21.3 µM
  LC50 (concentration killing 50% of cells): 99.4 µM
  TGI: 46.1 µM
NCI-H460
  growth at 100 µM: 0%
MCF7 [1]
  GI50: 15.3 µM
  TGI: 47.8 µM
PC-3
  GI50: 14.7 µM
  LC50 (concentration killing 50% of cells): 70.2 µM
  TGI: 32.2 µM
MCF7 [2]
  growth at 100 µM: 9%
HT-29
  GI50: 34.7 µM
NCI-H23
  GI50: 20.5 µM
  TGI: 48.1 µM
HOP-62
  GI50: 20.2 µM
  LC50: 82.6 µM
  TGI: 40.9 µM
NCI/ADR-RES
  GI50: 14.1 µM
  TGI: 40.2 µM
KM12
  GI50: 24.8 µM
LOX IMVI
  GI50: 7.4 µM
  TGI: > 100 µM
MDA-MB-231
  GI50: 12.2 µM
  LC50 (50% lethal concentration): 88.6 µM
  TGI: 32.9 µM
SNB-19
  GI50: 25.7 µM
  TGI: 72.5 µM
OVCAR-8
  GI50: 7.82 µM
  TGI: 47.2 µM
K562
  GI50: 13 µM
  LC50: 63.3 µM
  TGI: 28.7 µM
SR
  GI50: 7.72 µM
  LC50 (concentration killing 50% of cells): 84.9 µM
  TGI: 27.5 µM
EKVX
  GI50: 25.9 µM
  TGI: 60.3 µM
DU-145
  GI50: 11.8 µM
  LC50 (concentration giving 50% net cell kill): 86.6 µM
  TGI: 32 µM
[3]
  GI50: 13 µM
  LC50 (concentration killing 50% of cells): 88.7 µM
  TGI: 34 µM
A498
  GI50: 12.9 µM
  LC50 (concentration giving 50% net cell kill): 60.9 µM
  TGI: 28.1 µM
M14
  GI50: 17 µM
  LC50 (concentration killing 50% of cells): 78 µM
  TGI: 36.5 µM
UO-31
  GI50: 20.6 µM
  LC50: 70.5 µM
  TGI: 38.1 µM
U-251
  GI50: 17.6 µM
  LC50: > 100 µM
  TGI: 45.2 µM
TK-10
  GI50: 19.4 µM
  LC50: 82.1 µM
  TGI: 39.9 µM
SF-268
  GI50: 17.7 µM
  TGI: 42 µM
  CC50: 99.6 µM
